The source made the active and inactive calls. The rule behind the calls is not given here.
Assays:
[1] = Permeability across apical to basolateral side in human Caco2 cells; format: ADME, cell-based; details: caco-2
[2] = Systemic clearance in Wistar rat at 3 mg/kg, iv by LC-MS/MS analysis; format: ADME, organism-based; details: in vivo
Method in brief: (§1)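 Male Wistar rats, n = 4; iv dose 3 mg/kg in 10% NMP, 10% Cremophor EL, acetate buffer pH 4.2 q.s.; values are means.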

[3] = Volume of distribution at steady state in Wistar rat at 3 mg/kg, iv by LC-MS/MS analysis; format: ADME, organism-based; details: in vivo, read-out: Vdss; method in brief: as §1
Mus musculus = assay: Antidepressant-like activity in po dosed mouse assessed as reduction in immobility time treated 1 hr prior to testing measured for 6 mins by tail suspension test
Rattus norvegicus [4] = assay: Anti-parkinson's activity in po dosed 6-OHDA-lesioned Wistar rat assessed as increase in L-DOPA induced contralateral rotations measured up to 2 hrs; format: functional
Method in brief: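 6-OHDA-lesioned rats given oral test doses; L-DOPA 4 mg/kg ip; contralateral rotations recorded up to 2 h, dosing 60 min prior; mean ± SEM, n=6-7; compared with L-DOPA-alone group.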

[5] = Protein binding in dog plasma; format: ADME, cell-free, Canis lupus familiaris; details: read-out: PPB (converted)
[6] = Metabolic stability in mouse liver microsomes assessed as metabolic rate; format: ADME, microsome
Method in brief: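 Liver microsomes (mouse, rat, dog, human) at 0.125 mg/mL protein; metabolic rate expressed as nmol/min/mg.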

Rattus norvegicus [7] = assay: Protection against L-DOPA-induced dyskinesias in 6-OHDA-lesioned Wistar rat model of parkinson's disease assessed as reduction in abnormal involuntary movements at 0.3 to 3 mg/kg, po administered twice daily for 21 days measured every 7 days; format: functional, organism-based
Method in brief: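 6-OHDA-lesioned rats given oral test compound (0.3-3 mg/kg) with L-DOPA, repeated daily; abnormal involuntary movements scored; mean ± SEM, n=6-7.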

permeability [1]: Permeable
clearance [2]: 45 mL/min/kg
Vd [3]: 3.6 L/kg
fraction unbound [5]: 0.22
Drug metabolism [6]: 0.08 nmol/min/mg
Compound: COCCOc1ccc(N2CCN(CCn3c(=O)n(C)c4c3nc(N)n3nc(-c5nccs5)nc43)CC2)cc1F
ED50 (Mus musculus): 0.7 mg/kg
Activity (Rattus norvegicus [4]): Dose-dependent effect
ED50 (Rattus norvegicus [4]): 1.2 mg/kg
Activity (Rattus norvegicus [7]): Active
